# The list is not random: actives were taken first. Their share in the collection is about 4.6%.
# CHO parental Ca = signal in parental CHO cells, OX1R antagonist counter-screen | parental CHO-K1, ATP-induced calcium, Fluo-8 fluorescence | inhibition, % at 5.6 µM | actives 0.63% (n = 330,000);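 active means inhibition above that plate's mean sample inhibition plus 3 SD, cut at about 26% in these data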;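 further: 0% = ATP-challenged DMSO wells and 100% = DMSO wells without ATP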
#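 Test system: parental CHO cells; detection: calcium-sensitive Fluo-8 fluorescence; evaluation: percent inhibition of calcium signal; also added: ATP as calcium-mobilizing challenge; repeats: one well per compound; control set: ATP-challenged DMSO wells low, unchallenged DMSO wells high; compound: single nominal dose of 5.6 µM per compound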
# TAAR1 antag = antagonists of human TAAR1 | Q96RJ0 | CHO RD-HGA16 TAAR1, Fluo-8 calcium fluorescence, antagonist | inhibition, % at 3 µM | actives 1.5% (n = 360,000);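 active means inhibition above a per-plate cutoff, the mean inhibition of test compounds on that plate plus 3 SD, cut at about 49% in these data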;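 further: 0% = DMSO plus EC80 beta-PEA response and 100% = DMSO alone without agonist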
#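 Test system: CHO RD-HGA16 cells bearing hTAAR1 | Reagent: β-PEA, EC80 | Compound dosing: 3 µM, single point | Schedule: Dye loading 75 min at 37 °C, then 30 min room temperature | Signal: Calcium fluorescence with Fluo-8 | Evaluation: Percent inhibition of PEA-evoked calcium signal, max/basal emission ratio | Control set: DMSO-only wells and EC80 β-PEA-stimulated wells | Repeats: Singlicate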
# OX1R antag-1 = human HCRTR1 antagonism. CHO/OX1R cells, Fluo-8 calcium fluorescence, orexin A. inhibition, % at 5 µM. actives 0.43% (n = 330,000);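 active means inhibition above its plate's threshold, mean inhibition of all tested compounds on the plate plus 3 SD, cut at about 37% in these data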;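 further: 0% = orexin A challenge wells and 100% = SB-334867-A antagonist wells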
# Target sequence (O43613 whole entry, looked up): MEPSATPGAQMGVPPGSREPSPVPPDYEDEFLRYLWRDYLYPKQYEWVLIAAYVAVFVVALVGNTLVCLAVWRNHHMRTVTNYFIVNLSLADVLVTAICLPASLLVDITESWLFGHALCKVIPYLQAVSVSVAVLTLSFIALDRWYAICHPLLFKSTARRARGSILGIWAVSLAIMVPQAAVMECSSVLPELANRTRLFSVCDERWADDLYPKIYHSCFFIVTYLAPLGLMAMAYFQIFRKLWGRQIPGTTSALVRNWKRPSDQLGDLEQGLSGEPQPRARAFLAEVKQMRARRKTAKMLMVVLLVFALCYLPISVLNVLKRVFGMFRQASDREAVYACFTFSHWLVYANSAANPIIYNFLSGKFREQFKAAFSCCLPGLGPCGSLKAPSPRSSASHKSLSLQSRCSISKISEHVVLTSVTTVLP
# OX1R antag-2 = blocks the human orexin 1 receptor. OX1R-expressing cells, FRET antagonist read-out. inhibition, % at 6.6 µM. actives 1.8% (n = 330,000); in the data active means inhibition mostly above about 38%, no sharp cut-off; inactive means mostly below about 40%;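 further: 0% = agonist challenge alone and 100% = reference antagonist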
# TAAR1 agonist = human TAAR1 agonism; CHO RD-HGA16 TAAR1, Fluo-8 calcium fluorescence; vehicle wells 0%, saturating PEA agonist 100%; activation, % at 3 µM; actives 0.99% (n = 360,000);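 active means activation above the mean activation of all test compounds in the run plus 3 SD, cut at about 38% in these data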
#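 Assay system: CHO-derived RD-HGA16 cells with stable Gα16 and human TAAR1; timing: 17-24 h seeding, 75 min 37 °C dye, 30 min RT; read-out: % activation from peak over basal fluorescence ratio, DMSO-to-PEA scaled; measured by: kinetic Fluo-8 calcium fluorescence; benchmarks: low control DMSO, high control PEA (EC100); doses: 3 µM single concentration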
# GPR7 antagonist = antagonists of human GPR7 (neuropeptides B/W receptor 1); P48145; inhibition, % at 4.4 µM; actives 1.1% (n = 290,000); GPR7-expressing cells, fluorescence antagonist assay; in the data active means inhibition above about 16%, passing the limit was not always enough;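 further: cells stimulated with the agonist NPW; 0% = agonist with vehicle and 100% = vehicle without agonist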
# Target sequence (P48145 whole entry, looked up): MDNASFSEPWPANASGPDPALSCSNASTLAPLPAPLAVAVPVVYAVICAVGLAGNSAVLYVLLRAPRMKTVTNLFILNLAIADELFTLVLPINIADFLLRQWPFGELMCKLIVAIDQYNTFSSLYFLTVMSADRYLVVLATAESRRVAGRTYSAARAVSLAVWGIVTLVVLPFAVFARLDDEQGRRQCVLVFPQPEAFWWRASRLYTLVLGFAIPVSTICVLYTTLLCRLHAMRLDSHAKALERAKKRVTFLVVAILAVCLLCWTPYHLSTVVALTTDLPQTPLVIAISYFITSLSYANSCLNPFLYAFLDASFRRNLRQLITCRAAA
# OX1R HTRF confirm = confirmation of human orexin 1 receptor antagonists, HTRF format; shares compounds with OX1R antag-2; OX1R-expressing cells, HTRF antagonist assay; inhibition, % at 6.6 µM; actives 49% (n = 1,800); AID 492964; in the data active means inhibition above about 55%;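 further: CHO cells expressing OX1R stimulated with orexin A at about EC80; 0% = agonist challenge alone and 100% = reference antagonist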
# CHO-K1 HTRF cnt = counter-screen for OX1R antagonists: effect in parental CHO-K1 cells. shares compounds with OX1R antag-2. HTRF counterscreen. inhibition, % at 6.6 µM. actives 48% (n = 1,800); in the data active means inhibition above about 17%;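 further: 0% = agonist challenge with vehicle and 100% = vehicle alone without agonist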
# Numbers without * were called inactive; x = no result shown.
SMILES,CHO parental Ca,TAAR1 antag,OX1R antag-1,OX1R antag-2,TAAR1 agonist,GPR7 antagonist,OX1R HTRF confirm,CHO-K1 HTRF cnt
CCC(=O)N1CCC2(CC1)Oc1ccc(F)cc1C(=O)C21CC(c2cccnc2)=NO1 (centres undefined),-17.2,7.0,-26.2,77.7*,9.9,x,6.4,-27.4
COC(=O)c1sc(NC(=O)c2ccc([N+](=O)[O-])o2)c(C#N)c1C,9.1,-14.9,19.4,91.5*,2.6,-12.1,64.0*,29.6*
O=C(COC(=O)/C=C/c1ccc(OC(F)F)cc1)NC(=O)NCc1ccccc1,-9.1,-10.0,-6.7,8.9,-0.2,x,x,x
COc1ccc(-c2nn3c(-c4ccc(F)cc4)nnc3s2)cc1,-6.3,-4.5,-13.7,7.7,-0.9,20.2,x,x
CCC(=O)c1ccc(OCC(=O)Nc2nc(C)cs2)cc1,-13.2,3.8,0.4,10.0,4.0,x,x,x
O=C(Nc1ccc(N2CCOCC2)cc1)c1ccc([N+](=O)[O-])o1,4.9,-11.5,-4.3,94.8*,-2.9,-13.4,41.5,15.1
CC(=O)c1ccc(Nc2ccc([N+](=O)[O-])c3nonc23)cc1,19.7,-2.4,0.5,77.9*,9.5,-9.4,41.4,38.6*
CCOC(=O)c1sc2nccc(N(C)C)c2c1N=CNOCc1c(F)cccc1Cl,-34.0,2.5,-15.8,17.7,11.7,-3.9,x,x
COc1ccccc1C(=O)NCC(=O)N=Nc1c(O)n(C(C)C)c2ccccc12,-24.5,17.0,0.7,93.3*,1.5,-3.6,75.7*,4.7
CN(CC(=O)Nc1ccc(Cl)c(S(=O)(=O)N2CCOCC2)c1)C(=O)c1ccc(C#N)cc1,-6.6,-26.3,-11.2,0.8,8.2,x,x,x
CC(C)[C@H](NC(=O)c1ccc(Cl)cc1Cl)C(=O)N1CCC[C@H]1C(=O)NCc1ccccc1,x,-3.9,x,x,-1.0,x,x,x
O=C(CN1CCN(c2cccc(Cl)c2)CC1)NCc1ccccc1,-17.4,-14.3,-29.1,4.6,-0.4,-3.3,x,x
O=C(NNc1c2ccccc2nc2ccccc12)c1ccccc1O,4.3,53.9*,0.9,84.1*,9.5,-1.4,61.0*,1.1
C/C(=N\NC(=O)c1cc([N+](=O)[O-])cc([N+](=O)[O-])c1)c1ccco1,-8.4,5.3,-19.4,80.6*,5.3,-1.7,56.3*,89.3*
CCOc1ccccc1NC(=O)COC(=O)/C=C/c1cccs1,-27.6,18.8,7.5,12.9,1.7,x,x,x
O=C(c1ccco1)N1CCN(C2CN(CCc3ccccc3)S(=O)(=O)C2)CC1 (centres undefined),x,-12.2,x,x,13.1,x,x,x
COc1ccc(-c2cc3ncc(C(C)=O)c(C)n3n2)cc1,-9.6,8.0,-4.5,18.1,-1.4,-7.9,x,x
O=[N+]([O-])c1c(NCCO)cc(N2CCCCC2)c2nonc12,-6.4,-8.9,-11.0,90.0*,4.0,-4.8,52.4,38.9*
O=[N+]([O-])c1ccc(S(=O)(=O)NCC2CCCO2)cc1 (centres undefined),-10.5,6.9,-18.2,81.5*,0.1,0.8,45.8,47.3*
N#C/C(=N\Nc1ccc(S(=O)(=O)N2CCc3ccccc32)cc1)C(N)=S,6.9,22.1,-3.9,106.0*,10.9,-15.5,40.9,20.9*
CCOc1ccc(N=Nc2c(=O)[nH]n3c(C)cc(C)nc23)cc1,-1.7,-0.5,-8.7,149.4*,-1.0,-8.9,64.1*,73.8*
CC(C)(C)c1ccc(S(=O)(=O)O/N=C2/CCCCC2c2ccc([N+](=O)[O-])cc2[N+](=O)[O-])cc1 (centres undefined),8.2,-0.1,-15.3,115.0*,15.3,-3.4,40.8,46.8*
CC(=O)N(C)c1ccc(NC(=S)Nc2ccccc2)cc1,-15.5,1.3,-14.0,12.8,6.2,8.8,x,x
C=CCn1c(C)cc(C(=O)CN2C(=O)c3ccccc3S2(=O)=O)c1C,-7.9,x,-30.9,1.4,x,x,x,x
C=C(CN(C)C)C(=O)c1ccc2c(c1)OCO2,x,-10.6,x,x,0.4,x,x,x
SMILES,CHO parental Ca,TAAR1 antag,OX1R antag-1,OX1R antag-2,TAAR1 agonist,GPR7 antagonist,OX1R HTRF confirm,CHO-K1 HTRF cnt
CCn1c(=O)c(C(C)=O)nc2ccccc21,-16.9,-9.7,-9.1,99.7*,1.9,-6.7,30.8,5.3
COc1cccc(/C=N/Nc2ccccc2C(=O)O)c1O,1.3,-7.3,7.6,0.8,0.6,-6.5,x,x
Cc1c(C)n(C)c2ccc(C(=O)Nc3cccc4ccccc34)cc12,-17.5,3.6,10.0,84.7*,5.7,-8.8,77.4*,9.7
O=C(Nc1ccccc1)c1nc[nH]c1C(=O)NCc1ccccc1,2.8,-24.1,-14.7,10.1,3.8,x,x,x
CCOC(=O)c1nnn(-c2ccc([N+](=O)[O-])cc2)c1C,1.7,-20.6,-6.7,111.0*,1.6,-11.8,41.8,54.4*
Cc1cccc(NC(=O)c2ccc([N+](=O)[O-])o2)n1,-5.3,-5.0,-7.5,96.8*,10.6,3.7,44.9,63.9*
O=S(=O)(Nc1c(O)ccc2ccccc12)c1cccc2ccccc12,-4.9,x,19.4,80.1*,x,x,77.7*,0.5
CCN(CC)C(=O)CSc1nnc(-c2c[nH]c3ccccc23)o1,-15.1,0.1,-15.9,78.2*,3.2,10.9,43.5,3.0
O=C(Nc1cccc2ccccc12)c1ccccc1NS(=O)(=O)c1cccc2cccnc12,-16.6,4.4,14.7,64.9,2.4,-1.2,x,x
COc1ccc(Cl)cc1S(=O)(=O)N1CCCC(C(=O)NCc2ccncc2)C1 (centres undefined),-9.7,-12.9,-18.7,1.8,1.0,-13.6,x,x
Cc1occc1C(=O)NCCCCc1ccccc1,-11.2,0.1,-17.2,18.7,1.7,13.0,x,x
COc1cc(/C=C/c2sc3ccccc3[n+]2CCCS(=O)(=O)[O-])ccc1O,5.7,1.1,9.3,86.2*,8.9,15.6,58.9*,99.1*
CCOC(=O)[C@]12CCC=C1N(CCC1=CCCCC1)C(=O)[C@H](CC(=O)N1CCC(c3ccccc3)CC1)C2,x,-34.1,x,x,-2.3,x,x,x
COc1ccc([C@@H]2CC=C(C(=O)O)[C@H](c3cccc(Cl)c3)N2S(=O)(=O)c2ccc(C)cc2)cc1OC,-7.9,-9.2,13.3,76.9*,12.2,x,84.2*,-1.1
CC(=O)Nc1cccc(OCC(=O)Nc2ccccc2)c1,1.7,-7.1,3.7,-2.7,10.7,12.7,x,x
CC(C)(C)OC(=O)N1CCN(C(=O)c2nc[nH]c2C(=O)N2CCN(C(=O)OC(C)(C)C)CC2)CC1,-1.2,3.5,-5.1,0.2,0.3,x,x,x
C#Cc1ccc2c(c1)COc1c3ccccc3nn1-2,-26.7,4.5,-25.5,84.4*,11.3,x,59.8*,14.0
Cc1ccc(S(=O)(=O)N2CCC(C(=O)OCC(=O)N3C(C)CCCC3C)CC2)cc1C (centres undefined),x,-6.1,x,x,-1.8,x,x,x

# High-throughput results as filed in PubChem.
